Reference: ChEMBL document CHEMBL4052822, “Design and Synthesis of Orally Bioavailable Piperazine Substituted 4(1H)-Quinolones with Potent Antimalarial Activity: Structure-Activity and Structure-Property Relationship Studies” (J Med Chem, 2018)
Activity calls are given as the source filed them. The rule behind the calls is not given here.

Columns and labels:
J774 = test: Cytotoxicity against mouse J774 cells after 72 hrs by CellTiter-96 aqueous one solution cell proliferation assay; assay type: cell-based; conditions: J774, 72 h
Method in brief: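 Compounds from 10 µg/mL or 20 µM top concentration, 1:2 serial dilutions over 11 concentrations, 72 h at 37 °C, 5% CO2. MTS-type reagent added for 4 h, absorbance read at 490 nm. IC50 by nonlinear regression.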

Plasmodium berghei [1] = test: Antimalarial activity against blood stage form of GFP transfected Plasmodium berghei infected in mouse assessed as protection against parasitemia at 10 mg/kg, po administered on day 3, 4, 5 post infection measured on day 30 by Thompson test; assay type: functional, organism-based
Method in brief: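 Modified Thompson model: mice inoculated ip with 2×10^6 P. berghei (GFP)-infected red blood cells, parasitemia near 1% by day 3. […] Animals followed for 30 days; survival to day 30 with parasitemia below 1% counted as cure.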

Plasmodium falciparum [2] = test: Antimalarial activity against pyrimethamine/chloroquine-resistant Plasmodium falciparum W2 infected in human type A-positive erythrocytes after 48 hrs by [3H]-hypoxanthine incorporation assay; assay type: functional, cell-based
Method in brief: (§1)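 Compound from 10.0 mM DMSO stock, diluted ≥1:400, then 11 concentrations in duplicate. Incubated at 37 °C under 90% N2/5% O2/5% CO2 for 48 h, then 3H-hypoxanthine added for 24 h more. CPM counted; EC50 by nonlinear regression.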

Plasmodium falciparum [3] = test: Antimalarial activity against mefloquine/chloroquine/atovaquone/pyrimethamine-resistant Plasmodium falciparum TM90-C2B infected in human type A-positive erythrocytes after 48 hrs by [3H]-hypoxanthine incorporation assay; assay type: functional, cell-based; method in brief: as §1
Plasmodium berghei [4] = test: Antimalarial activity against Plasmodium berghei infected in human HepG2 cells after 44 hrs by luciferase assay; assay type: functional, cell-based; conditions: HepG2, 44 h
Method in brief: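 HepG2 cells, 75000 per well, in DMEM with 10% FBS at 37 °C, 5% CO2. 5000 Pb luciferase sporozoites from dissected mosquito salivary glands added per well for 3 h, then washed three times with PBS. Serially diluted compound added in triplicate, 44 h at 37 °C. Cells lysed, luciferase substrate added, luminescence read.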

Plasmodium berghei [5] = test: Antimalarial activity against blood stage form of GFP transfected Plasmodium berghei infected in mouse assessed as mouse survival day at 10 mg/kg, po administered on day 3, 4, 5 post infection by Thompson test; assay type: functional
[6] = Resistance index, ratio of EC50 for mefloquine/chloroquine/atovaquone/pyrimethamine-resistant Plasmodium falciparum TM90-C2B to EC50 for pyrimethamine/chloroquine-resistant Plasmodium falciparum W2; assay type: functional
Plasmodium berghei [7] = test: animal or person; conditions: in Mus musculus, po, read-out: INH
[8] = Aqueous solubility of compound at pH 6.5; assay type: physicochemical

Structure (SMILES)	EC50 (J774) [nM]	Activity (Plasmodium berghei [1])	EC50 (Plasmodium falciparum [2]) [nM]	EC50 (Plasmodium falciparum [3]) [nM]	EC50 (Plasmodium berghei [4]) [nM]	Survival (Plasmodium berghei [5])	Ratio EC50 [6]	inhibition in vivo at 50 mg/kg (Plasmodium berghei [7]) [%]	solubility [8] [µM]
O=C1C(O)=C([C@H]2CC[C@H](c3ccc(Cl)cc3)CC2)C(=O)c2ccccc21 [ATOVAQUONE]	28000	Active							
COC(=O)c1c[nH]c2cc(CN3CCN(c4ccc(C(F)(F)F)cc4)CC3)c(OC)cc2c1=O	> 20000		6.4	210	9.6				
Cc1[nH]c2cc(CN3CCN(c4ccc(F)cc4)CC3)ccc2c(=O)c1Br	> 20000	inactive		26		<=13 day			
Cc1[nH]c2cc(CN3CCN(c4ccc(C(F)(F)F)cc4)CC3)ccc2c(=O)c1Cl	> 20000		140	1500			11		
COC(=O)c1c[nH]c2ccc(CN3CCN(c4ccc(OC)cc4)CC3)cc2c1=O	> 20000		160	> 2000	> 100				
O=c1c(Cl)c[nH]c2cc(CN3CCN(c4ccc(F)cc4)CC3)ccc12	> 20000		1100	> 2000				71.9	
Cc1cc(=O)c2ccc(CN3CCN(c4ccc(F)cc4)CC3)cc2[nH]1	> 20000		1200	1500			1.2		
COC(=O)c1c[nH]c2cc(N3CCN(c4ccc(OC)cc4)CC3)c(OC)cc2c1=O	> 20000		43	2000	> 100		47		
COC(=O)c1c[nH]c2cc(CN3CCN(Cc4ccccc4)CC3)c(C)cc2c1=O	> 20000		1.5	890	9.5			24.6	
COC(=O)c1c[nH]c2cc(CCN3CCN(Cc4ccccc4)CC3)ccc2c1=O	> 20000		120	> 2000	160				≥ 80
COC(=O)c1c[nH]c2cc(CN3CCN(c4ccc(F)cc4)CC3)c(C)cc2c1=O	16000		0.84	350	2.6	<=21 day			
COC(=O)c1c[nH]c2cc(CN3CCN(c4ccc(C(F)(F)F)cc4)CC3)c(C)cc2c1=O	> 20000		0.066	100					
COC(=O)c1c[nH]c2cc(N3CCN(c4ccc(OC)cc4)CC3)ccc2c1=O	> 20000		7.8	150			20		
CCN(CC)CCCC(C)Nc1ccnc2cc(Cl)ccc12 (stereo not drawn) [CHLOROQUINE]	47200								
COC(=O)c1c[nH]c2ccc(CN3CCN(c4ccccc4)CC3)cc2c1=O	> 20000		150	> 2000	91				
COC(=O)c1c[nH]c2cc(N3CCN(c4ccccc4)CC3)ccc2c1=O	> 20000		4.5	250	74				< 20
COC(=O)c1c[nH]c2cc(CCN3CCN(c4ccccc4)CC3)ccc2c1=O	> 20000		25	1500			60		≥ 80
COC(=O)c1c[nH]c2cc(CN3CCN(c4ccccc4)CC3)c(OC)cc2c1=O	> 20000		1.6	490	110			82.4	
C[C@H]1[C@@H](O)O[C@@H]2O[C@@]3(C)CC[C@H]4[C@H](C)CC[C@@H]1[C@@]24OO3 [ARTENIMOL]	1500								
COC(=O)c1c[nH]c2cc(N3CCN(c4ccccc4)CC3)c(C)cc2c1=O	17000		46	1100				31.6	

Structure (SMILES)	EC50 (J774) [nM]	Activity (Plasmodium berghei [1])	EC50 (Plasmodium falciparum [2]) [nM]	EC50 (Plasmodium falciparum [3]) [nM]	EC50 (Plasmodium berghei [4]) [nM]	Survival (Plasmodium berghei [5])	Ratio EC50 [6]	inhibition in vivo at 50 mg/kg (Plasmodium berghei [7]) [%]	solubility [8] [µM]
COC(=O)c1c[nH]c2ccc(CN3CCN(c4ccc(F)cc4)CC3)cc2c1=O	> 20000		110	> 2000					
COC(=O)c1c[nH]c2cc(CN3CCN(c4ccc(OC)cc4)CC3)ccc2c1=O			3.6	220	0.12			39.2	
COC(=O)c1c[nH]c2cc(CN3CCN(Cc4ccccc4)CC3)ccc2c1=O	10000		1.4	150	44			12.3	≥ 80
Cc1[nH]c2cc(CN3CCN(c4ccc(C(F)(F)F)cc4)CC3)ccc2c(=O)c1Br	> 20000		120	95			0.8		
COC(=O)c1c[nH]c2cc(N3CCN(Cc4ccccc4)CC3)c(C)cc2c1=O	> 20000		13	980	> 100		75		
COC(=O)c1c[nH]c2cc(CN3CCN(c4ccc(OC)cc4)CC3)c(OC)cc2c1=O	16000		3.4	860	10			70.6	
COC(=O)c1c[nH]c2cc(CN3CCN(c4ccccc4)CC3)c(C)cc2c1=O	12000	inactive	0.44	150	6.9				
COC(=O)c1c[nH]c2cc(CN3CCN(c4ccc(F)cc4)CC3)c(OC)cc2c1=O	> 20000		1.8	220	32			56.9	
COC(=O)c1c[nH]c2cc(CN3CCN(Cc4ccc5c(c4)OCO5)CC3)ccc2c1=O	> 20000		160	> 2000					
COC(=O)c1c[nH]c2cc(N3CCN(Cc4ccccc4)CC3)c(OC)cc2c1=O	12000		64	200					
COC(=O)c1c[nH]c2cc(CN3CCN(Cc4ccc(OC)cc4)CC3)c(OC)cc2c1=O	> 20000		10	> 2000	52			24.6	
COC(=O)c1c[nH]c2cc(CN3CCN(Cc4ccccc4)CC3)c(OC)cc2c1=O	> 20000		5.5	> 2000	9.3			19.3	
COC(=O)c1c[nH]c2cc(CN3CCN(c4ccc(OC)cc4)CC3)c(C)cc2c1=O	> 20000		0.57	180	4.1				
COC(=O)c1c[nH]c2cc(N3CCN(Cc4ccc(OC)cc4)CC3)ccc2c1=O			20	1300			65		
COC(=O)c1c[nH]c2cc(N3CCN(c4ccccc4)CC3)c(OC)cc2c1=O	17000		37	800					
COc1cc2c(=O)c(Br)c(C)[nH]c2cc1CN1CCN(c2ccc(C(F)(F)F)cc2)CC1	> 20000		130	> 2000					
COC(=O)c1c[nH]c2ccc(CN3CCN(c4ccc(C(F)(F)F)cc4)CC3)cc2c1=O	> 20000		45	> 2000	85				
COC(=O)c1c[nH]c2cc(CCN3CCN(Cc4ccc(OC)cc4)CC3)ccc2c1=O	> 20000		12						≥ 80
COC(=O)c1c[nH]c2cc(CN3CCN(Cc4ccc(OC)cc4)CC3)c(C)cc2c1=O	> 20000		2.4	1000					
COC(=O)c1c[nH]c2cc(N3CCN(Cc4ccccc4)CC3)ccc2c1=O	> 20000		16	860	85				
